Results from article PMC11812931 (CPT: Pharmacometrics & Systems Pharmacology, 2024).
Marks after values point to notes of the source that are not given here.

Columns and labels:
[1] = MPKF phase I two-period crossover food effect pharmacokinetic study; assay type: in vivo, human; conditions: for AUC0–inf LSM geometric mean ratio (90% CI) / C max LSM geometric mean ratio (90% CI): fed (test) vs fasted (reference); for AUC(0-inf) / Cmax: human, 120 mg; for AUC(0-inf): AUC0–inf; for Cmax: C max
[2] = PopPK model of MDMA and MDA; assay type: in vivo, human
Method in brief: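 Single-dose plasma data came from 65 healthy volunteers: 16 from the fasted food-effect study and 49 from a randomized, double-blind, placebo-controlled crossover study. The dataset held 2012 MDMA and 1871 MDA samples, excluding BLQ values, samples with missing time and pre-dose concentrations. Modelling used nonlinear mixed effects with first-order conditional estimation with interaction. One- and two-compartment models were tested, with first-order or sequential zero-/first-order absorption.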

[3] = HVs, single oral dose of 100 mg MDMA HCl, absence of paroxetine; cited from earlier work
[4] = cited from earlier work
[5] = plasma, oral, Median [Min, Max], 120 mg MDMA HCl, Fasted
[6] = plasma, oral, Median [Min, Max], 120 mg MDMA HCl, Fed
[7] = plasma, po, Geo. Mean (Geo. CV%), single oral 120 mg MDMA HCl, Fasted, N = 15
[8] = plasma, po, Geo. Mean (Geo. CV%), single oral 120 mg MDMA HCl, Fed (high-fat/high-calorie meal), N = 14
[9] = MPKF fasted vs NIDA light breakfast
[10] = MPKF fed vs NIDA light breakfast

## CC(N)Cc1ccc2c(c1)OCO2 (stereo not drawn) [MDA, 3,4‐methylenedioxyamphetamine]
[1]
  AUC0–inf LSM geometric mean ratio (90% CI): 0.99 (0.93–1.06)
  C max LSM geometric mean ratio (90% CI): 0.96 (0.90–1.03)
[1]; [5]
  AUC(0-inf): 358 ng·h/mL
  Cmax: 12.5 ng/mL
[1]; [6]
  AUC(0-inf): 343 ng·h/mL
[1]; [7]
  AUC(0-inf): 330 ng·h/mL
[1]; [8]
  AUC(0-inf): 369 ng·h/mL
[2]; compared to male
  lower V4 (MDA peripheral volume of distribution) in female subjects: 18%
[2]; covariate coefficient
  Body weight effect on CLM, Bootstrap median (95% CI): 0.585 (0.209, 0.879)
  Body weight effect on CLM, Estimate: 0.580
  Body weight effect on QM, Bootstrap median (95% CI): 1.02 (0.408, 1.63)
  Body weight effect on QM, Estimate: 1.00
[2]; female vs male
  Sex effect on V4, Bootstrap median (95% CI): −0.18 (−0.321, −0.0256)
  Sex effect on V4, Estimate: −0.181
[2]; human, plasma, oral
  Vd: 20.8 L
  clearance: 582 mL/min
[2]; inter-individual variability
  IIV on CLM, Estimate: 32.0 ^ b , ^ c %CV
  IIV on QM, Estimate: 46.8 ^ b , ^ d %CV
  IIV on V4, Estimate: 35.2 ^ c , ^ d %CV
[2]; n = 1000 bootstrap
  CLM, Bootstrap median (95% CI): 36.1 (33.5, 38.8) L/h
  QM, Bootstrap median (95% CI): 83.9 (68.8, 103) L/h
  V3, Bootstrap median (95% CI): 20.8 (11.9, 28.4) L
  V4, Bootstrap median (95% CI): 213 (181, 246) L

## CNC(C)Cc1ccc2c(c1)OCO2 (stereo not drawn) [MDMA, 3,4‐methylenedioxymethamphetamine]
[1]
  AUC0–inf LSM geometric mean ratio (90% CI): 0.99 (0.94–1.04)
  C max LSM geometric mean ratio (90% CI): 0.97 (0.92–1.01)
[1]; fed vs fasted
  T max delay following administration with food: 2 h
[1]; [5]
  AUC(0-inf): 3730 ng·h/mL
  Cmax: 234 ng/mL
[1]; [6]
  Cmax: 230 ng/mL
[1]; [7]
  AUC(0-inf): 3390 ng·h/mL
[1]; [8]
  AUC(0-inf): 3320 ng·h/mL
[1]; plasma, 120 mg MDMA HCl, Fasted
  T max, Median [Min, Max]: 2.1 [2.0, 8.0] h
[1]; single 120 mg MDMA HCl, healthy volunteers
  adverse events (AE) severity: mild in severity and resolved
[2]; FIXED in the model
  fmet (fraction of MDMA metabolized to MDA): 0.1 FIXED
[2]; MPKF fasted compared to NIDA light breakfast
  faster absorption in fasted subjects: 193%
[2]; [9]
  Fasted status effect on ka, Bootstrap median (95% CI): 1.08 (0.277, 4.31)
  Fasted status effect on ka, Estimate: 1.93
[2]; [10]
  Fed status effect on ka, Bootstrap median (95% CI): −0.496 (−0.645, −0.239)
  Fed status effect on ka, Estimate: −0.484
[2]; MPKF vs NIDA
  Study effect on V2/F, Bootstrap median (95% CI): −0.267 (−0.342, −0.19)
  Study effect on V2/F, Estimate: −0.263
[2]; compared to NIDA
  lower MDMA CL/F for MPKF subjects: 36%
  lower MDMA V2/F for MPKF subjects: 26%
[2]; covariate coefficient
  Body weight effect on V2/F, Bootstrap median (95% CI): 0.884 (0.6, 1.11)
  Body weight effect on V2/F, Estimate: 0.885
[2]; final MDMA PopPK model
  ALAG1 (absorption lag time), Estimate: 0.322 h
  CL/F, Estimate: 41.5 L/h
  D1 (duration of zero order input), Estimate: 0.304 h
  V2/F, Estimate: 462 L
  ka, Estimate: 1.17 h⁻¹
[2]; inter-individual variability
  IIV on CL/F, Estimate: 30.5 ^a %CV
  IIV on D1, Estimate: 153 %CV
  IIV on KA, Estimate: 60.2 %CV
  IIV on V2/F, Estimate: 19.9 ^a %CV
[2]; n = 1000 bootstrap
  ALAG1, Bootstrap median (95% CI): 0.323 (0.273, 0.358) h
  CL/F, Bootstrap median (95% CI): 41.8 (37.7, 45.8) L/h
  D1, Bootstrap median (95% CI): 0.271 (0.141, 0.485) h
  V2/F, Bootstrap median (95% CI): 461 (429, 496) L
  ka, Bootstrap median (95% CI): 1.17 (0.969, 1.43) 1/h
[3]
  CL/F (apparent oral clearance): 36.3 L/h
  CLR (renal clearance): 9.40 L/h
[4]
  effective dose (as low as): ≥ 75 mg HCl
[4]; split dose
  tolerated dose (as high as): ≤ 225 mg HCl
